In ChEMBL document CHEMBL1129987, “Structure-based design of nonpeptidic HIV protease inhibitors: the sulfonamide-substituted cyclooctylpyramones” (J Med Chem, 1997):

Columns and labels:
[1] = biological target: Human immunodeficiency virus type 1 protease (Human immunodeficiency virus 1) (UniProt Q72874); assay: Percentage inhibition against HIV-1 protease at 1.1 uM concentration of drug
[2] = biological target: Human immunodeficiency virus type 1 protease (Human immunodeficiency virus 1) (UniProt Q72874); assay: Percentage inhibition against HIV-1 protease at 10 uM concentration of drug
[3] = biological target: Human immunodeficiency virus type 1 protease (Human immunodeficiency virus 1) (UniProt Q72874); assay: Percentage inhibition against HIV-1 protease at 1 uM concentration of drug
[4] = biological target: Human immunodeficiency virus type 1 protease (Human immunodeficiency virus 1) (UniProt Q72874); assay: Percentage inhibition against HIV-1 protease at 3 uM concentration of drug
[5] = biological target: Human immunodeficiency virus type 1 protease (Human immunodeficiency virus 1, UniProt Q72874); assay: Binding affinity against HIV-1 protease
[6] = tested on: Human immunodeficiency virus 1; assay: Antiviral activity in HIV-1 infected H9 cells; format: functional; details: Human immunodeficiency virus 1, H9; read-out: ED50 (the source's name)
Outline: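 H9 cells infected with HIV-1 IIIB at MOI about 0.005, spun down (200g, 10 min), resuspended at 8 × 10^5 cells/mL in RPMI Complete and mixed with compound; final DMSO 0.1%, triplicate per concentration. After 5 days at 37 °C in 5% CO2, supernatant p24 antigen was measured by ELISA. ED50 is the drug amount that reduces p24 by 50% versus DMSO drug-free controls.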

[7] = Median cell culture toxic dose was evaluated against H9 cell line; format: ADME, cell-based; details: human, H9 cells; read-out: CCTD50
[8] = Maximum time taken by the drug to reach peak concentration after peroral administration of 5.0 mg/kg of drug in male Dawley rats; format: ADME, organism-based; set-up: dose 5 mg/kg, route oral; details: Sprague-Dawley, rat, in vivo, po
[9] = Half-life was measured after intravenous administration of 2.5 mg/kg of drug in male Dawley rats; format: ADME, organism-based; set-up: dose 2.5 mg/kg, route intravenous; details: Sprague-Dawley, rat, in vivo
[10] = Total plasma clearance value was obtained after intravenous administration of 2.5 mg/kg of drug in male Dawley rats; format: ADME, organism-based; set-up: dose 2.5 mg/kg, route intravenous; details: Sprague-Dawley, rat
[11] = Maximum concentration was measured after peroral administration of 5.0 mg/kg of drug in male Dawley rats; format: ADME, organism-based; set-up: dose 5 mg/kg, route oral; details: Sprague-Dawley, rat, in vivo, po
[12] = Oral bioavailability in rat (Sprague-Dawley) (male) (dose 5 mg/kg); format: ADME, organism-based; details: in vivo
[13] = Apparent volume of distribution was obtained after intravenous administration of 2.5 mg/kg of drug in male Dawley rats; format: ADME, organism-based; set-up: dose 2.5 mg/kg, route intravenous; details: Sprague-Dawley, rat, in vivo, read-out: Vss

Structure (SMILES)	Ki [5]	EC50 [6]	CC50 [7]	further results
O=c1c2c(oc(O)c1C(c1cccc(N(Cc3ccccc3)S(=O)(=O)c3ccccc3)c1)C1CC1)CCCCCC2 (stereo not drawn)				inhibition [1]: < 10%; inhibition [2]: < 10%
O=c1c2c(oc(O)c1C(c1cccc(N(S(=O)(=O)c3ccccc3)S(=O)(=O)c3ccccc3)c1)C1CC1)CCCCCC2 (stereo not drawn)				inhibition [3]: 10%
O=c1c2c(oc(O)c1C(c1cccc(N(CCc3ccccc3)S(=O)(=O)c3ccccc3)c1)C1CC1)CCCCCC2 (stereo not drawn)				inhibition [1]: < 10%; inhibition [4]: < 10%
O=c1c2c(oc(O)c1C(c1cccc(N(CC3CC3)S(=O)(=O)c3ccccc3)c1)C1CC1)CCCCCC2 (stereo not drawn)				inhibition [1]: < 10%
CN(C)c1ccc(S(=O)(=O)Nc2cccc(C(c3c(O)c4c(oc3=O)CCCCCC4)C3CC3)c2)cc1 (stereo not drawn)	2.8 nM	8700 nM	> 30000 nM	
O=c1c2c(oc(O)c1C(c1cccc(NS(=O)(=O)c3cccc4cccnc34)c1)C1CC1)CCCCCC2 (stereo not drawn)	1.9 nM	1400 nM	82000 nM	
CC(C)CC(c1cccc(NS(=O)(=O)c2ccc(F)cc2)c1)c1c(O)c2c(oc1=O)CCCCCC2 (stereo not drawn)	2.8 nM	> 10000 nM	> 30000 nM	
Cn1cnc(S(=O)(=O)Nc2cccc([C@@H](c3c(O)c4c(oc3=O)CCCCCC4)C3CC3)c2)c1	0.045 nM	2100 nM	> 30000 nM	Tmax [8]: 0.25 h; half-life [9]: 2.4 h; clearance [10]: 4.67 mL/min/kg; Cmax [11]: 0.64 µM; bioavailability [12]: 15%; Vd [13]: 0.2 L/kg
CCCC(c1cccc(NS(=O)(=O)c2ccc(C#N)cc2)c1)c1c(O)c2c(oc1=O)CCCCCC2 (stereo not drawn)	1.4 nM	3900 nM	> 30000 nM	
Cc1cccc(S(=O)(=O)Nc2cccc(C(c3c(O)c4c(oc3=O)CCCCCC4)C3CC3)c2)c1 (stereo not drawn)	5.3 nM	4000 nM	> 30000 nM	
CCCCC(c1cccc(NS(=O)(=O)c2ccc(C#N)cc2)c1)c1c(O)c2c(oc1=O)CCCCCC2 (stereo not drawn)	2.1 nM	7600 nM	> 30000 nM	
O=c1c2c(oc(O)c1C(c1cccc(NS(=O)(=O)c3cccc([N+](=O)[O-])c3)c1)C1CC1)CCCCCC2 (stereo not drawn)	4.7 nM	4200 nM	> 30000 nM	
CCCC(c1cccc(NS(=O)(=O)c2cn(C)cn2)c1)c1c(O)c2c(oc1=O)CCCCCC2 (stereo not drawn)	0.1 nM	2500 nM	> 30000 nM	
N#Cc1ccc(S(=O)(=O)Nc2cccc(C(c3c(O)oc4c(c3=O)CCCCCC4)C3CC3)c2)nc1 (stereo not drawn)	1 nM	900 nM	> 30000 nM	
Cn1cnc(S(=O)(=O)Nc2cccc(C(c3c(O)c4c(oc3=O)CCCCCC4)C3CC3)c2)c1 (stereo not drawn)	1.6 nM	2700 nM	> 100000 nM	
N#Cc1cccc(S(=O)(=O)Nc2cccc(C(c3c(O)oc4c(c3=O)CCCCCC4)C3CC3)c2)c1 (stereo not drawn)	0.6 nM	> 3000 nM	> 30000 nM	
Nc1cccc(S(=O)(=O)Nc2cccc(C(c3c(O)c4c(oc3=O)CCCCCC4)C3CC3)c2)c1 (stereo not drawn)	2.3 nM	6300 nM	> 30000 nM	
O=c1c2c(oc(O)c1C(c1cccc(NS(=O)(=O)c3ccc(OC(F)(F)F)cc3)c1)C1CC1)CCCCCC2 (stereo not drawn)	4 nM	3400 nM	> 30000 nM	
O=c1c2c(oc(O)c1C(c1cccc(NS(=O)(=O)c3cnccn3)c1)C1CC1)CCCCCC2 (stereo not drawn)	0.2 nM	2000 nM	> 30000 nM	

Structure (SMILES)	Ki [5]	EC50 [6]	CC50 [7]	further results
O=c1c2c(oc(O)c1C(c1cccc(NS(=O)(=O)c3ccc(C(F)(F)F)cc3)c1)C1CC1)CCCCCC2 (stereo not drawn)	6.2 nM	6400 nM	> 30000 nM	
[N-]=[N+]=Nc1ccc(S(=O)(=O)Nc2cccc(C(c3c(O)oc4c(c3=O)CCCCCC4)C3CC3)c2)cc1 (stereo not drawn)	2.6 nM	1700 nM	> 30000 nM	
CCCC(c1cccc(NS(=O)(=O)c2ccc(Cl)cc2)c1)c1c(O)c2c(oc1=O)CCCCCC2 (stereo not drawn)	4 nM	> 10000 nM	> 30000 nM	
O=c1c2c(oc(O)c1[C@H](c1cccc(NS(=O)(=O)c3cccc4cccnc34)c1)C1CC1)CCCCCC2	0.4 nM	1300 nM	> 30000 nM	Tmax [8]: 0.25 h; half-life [9]: 1.8 h; clearance [10]: 2.83 mL/min/kg; Cmax [11]: 6.2 µM; bioavailability [12]: 34%; Vd [13]: 0.15 L/kg
COC(=O)c1cccc(S(=O)(=O)Nc2cccc(C(c3c(O)c4c(oc3=O)CCCCCC4)C3CC3)c2)c1 (stereo not drawn)	1.4 nM	2600 nM	> 30000 nM	
O=c1c2c(oc(O)c1C(c1cccc(NS(=O)(=O)c3ccccn3)c1)C1CC1)CCCCCC2 (stereo not drawn)	2.2 nM	4600 nM	> 30000 nM	
CC(C)CC(c1cccc(NS(=O)(=O)c2cccc3cccnc23)c1)c1c(O)c2c(oc1=O)CCCCCC2 (stereo not drawn)	3.3 nM	> 10000 nM	> 30000 nM	
CCCCC(c1cccc(NS(=O)(=O)c2ccc(F)cc2)c1)c1c(O)c2c(oc1=O)CCCCCC2 (stereo not drawn)	6.1 nM	> 10000 nM	> 30000 nM	
CCCC(c1cccc(NS(=O)(=O)c2ccc(F)cc2)c1)c1c(O)c2c(oc1=O)CCCCCC2 (stereo not drawn)	2.1 nM	6300 nM	> 30000 nM	
CC(C)C(c1cccc(NS(=O)(=O)c2cccc3cccnc23)c1)c1c(O)c2c(oc1=O)CCCCCC2 (stereo not drawn)	4.2 nM	> 10000 nM	> 30000 nM	
CC(C)N(c1cccc(C(c2c(O)c3c(oc2=O)CCCCCC3)C2CC2)c1)S(=O)(=O)c1ccccc1 (stereo not drawn)				inhibition [1]: < 10%
CCCC(c1cccc(NS(=O)(=O)c2cccnc2)c1)c1c(O)c2c(oc1=O)CCCCCC2 (stereo not drawn)	2.2 nM	> 10000 nM	> 30000 nM	
O=c1c2c(oc(O)c1C(c1cccc(NS(=O)(=O)c3ccc(Cl)c(Cl)c3Cl)c1)C1CC1)CCCCCC2 (stereo not drawn)	8.8 nM	4100 nM	> 30000 nM	
CCC(c1cccc(NS(=O)(=O)c2ccc(C#N)cc2)c1)c1c(O)c2c(oc1=O)CCCCCC2 (stereo not drawn)	3.1 nM	3300 nM	> 30000 nM	
O=c1c2c(oc(O)c1C(c1cccc(NS(=O)(=O)c3ccc(F)cc3F)c1)C1CC1)CCCCCC2 (stereo not drawn)	4.1 nM	4200 nM	> 30000 nM	
CC(C)CC(c1cccc(NS(=O)(=O)c2cccnc2)c1)c1c(O)c2c(oc1=O)CCCCCC2 (stereo not drawn)	9.3 nM	> 10000 nM	> 30000 nM	
O=C(O)c1cccc(S(=O)(=O)Nc2cccc(C(c3c(O)c4c(oc3=O)CCCCCC4)C3CC3)c2)c1 (stereo not drawn)	4.5 nM	> 10000 nM	> 30000 nM	
CCC(c1cccc(NS(=O)(=O)c2ccc(Cl)cc2)c1)c1c(O)c2c(oc1=O)CCCCCC2 (stereo not drawn)	3.5 nM	4700 nM	> 30000 nM	
O=c1c2c(oc(O)c1C(c1cccc(NS(=O)(=O)c3ccc4ccccc4n3)c1)C1CC1)CCCCCC2 (stereo not drawn)	0.4 nM	5400 nM	> 30000 nM	
